Results from ChEMBL document CHEMBL2203278, “N-Phenyl-4-hydroxy-2-quinolone-3-carboxamides as selective inhibitors of mutant H1047R phosphoinositide-3-kinase (PI3Kα)” (Bioorg Med Chem, 2012).

Columns and labels:
HCT-116 [1] = assay: Growth inhibition of human HCT116 cells expressing PI3Kalpha H1047R mutant by MTT assay; assay type: functional, cell-based
Summary of the method: (§1)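 Growth of parental (WT) and H1047R-mutant HCT116 cells was measured by MTT assay, with absorbance read at 570 nm.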

[2] = system: Phosphatidylinositol 4,5-bisphosphate 3-kinase catalytic subunit alpha isoform (Homo sapiens), P42336 [H1047R]; assay: Inhibition of PI3Kalpha H1047R mutant in human HCT116 cells assessed as increase in PARP cleavage relative to LY294002; assay type: cell-based; details: HCT-116
Chain of Phosphatidylinositol 4,5-bisphosphate 3-kinase catalytic subunit alpha isoform (Homo sapiens), P42336 [H1047R] (P42336 whole entry H1047R, canonical isoform): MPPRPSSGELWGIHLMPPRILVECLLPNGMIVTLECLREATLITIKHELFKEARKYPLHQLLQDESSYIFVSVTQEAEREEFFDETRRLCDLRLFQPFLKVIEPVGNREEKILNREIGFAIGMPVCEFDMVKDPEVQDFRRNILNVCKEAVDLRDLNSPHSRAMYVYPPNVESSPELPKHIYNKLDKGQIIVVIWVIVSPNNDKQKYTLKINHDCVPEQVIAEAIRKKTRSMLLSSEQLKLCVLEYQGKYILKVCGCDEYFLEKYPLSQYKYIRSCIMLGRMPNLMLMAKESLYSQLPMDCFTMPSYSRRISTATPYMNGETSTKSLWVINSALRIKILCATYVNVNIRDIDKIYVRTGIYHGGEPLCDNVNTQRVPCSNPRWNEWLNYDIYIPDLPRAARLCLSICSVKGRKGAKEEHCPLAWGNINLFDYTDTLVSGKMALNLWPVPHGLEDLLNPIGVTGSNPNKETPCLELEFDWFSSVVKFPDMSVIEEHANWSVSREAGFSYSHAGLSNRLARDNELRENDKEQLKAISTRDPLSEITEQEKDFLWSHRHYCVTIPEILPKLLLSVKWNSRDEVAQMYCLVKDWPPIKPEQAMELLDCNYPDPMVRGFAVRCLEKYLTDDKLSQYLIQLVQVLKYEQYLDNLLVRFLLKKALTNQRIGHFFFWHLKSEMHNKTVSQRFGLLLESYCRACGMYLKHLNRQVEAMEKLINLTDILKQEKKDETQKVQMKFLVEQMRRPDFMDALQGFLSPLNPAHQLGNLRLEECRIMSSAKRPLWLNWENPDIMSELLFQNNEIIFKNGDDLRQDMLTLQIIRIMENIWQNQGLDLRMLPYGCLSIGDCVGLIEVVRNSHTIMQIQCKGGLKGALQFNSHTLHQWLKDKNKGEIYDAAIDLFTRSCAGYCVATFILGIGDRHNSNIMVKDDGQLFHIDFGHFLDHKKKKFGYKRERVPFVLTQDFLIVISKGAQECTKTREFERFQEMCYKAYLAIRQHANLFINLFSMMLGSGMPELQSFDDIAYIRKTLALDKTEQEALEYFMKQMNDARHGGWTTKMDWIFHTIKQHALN
Summary of the method: (§2)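 Apoptosis was assessed in HCT116-WT and HCT116-MUT cells, each treated with compound at a single concentration, by immunoblot for the 88 kDa cleaved PARP product. Blots were blocked in 5% milk/TBST, probed with primary antibody (1:1000) and peroxidase secondary (1:1000), and developed by ECL. Band areas were quantified by densitometry relative to LY294002.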

[3] = biological target: Phosphatidylinositol 4,5-bisphosphate 3-kinase catalytic subunit alpha isoform (Homo sapiens) (UniProt P42336); assay: Inhibition of PI3Kalpha in human HCT116 cells assessed as increase in PARP cleavage relative to LY294002; assay type: cell-based; details: HCT-116; summary of the method: as §2
Chain of Phosphatidylinositol 4,5-bisphosphate 3-kinase catalytic subunit alpha isoform (Homo sapiens) (P42336 whole entry, canonical isoform): as the sequence (P42336 whole entry H1047R, canonical isoform) above, with R1047H counted along it

[4] = system: Phosphatidylinositol 4,5-bisphosphate 3-kinase catalytic subunit alpha isoform (Homo sapiens), P42336 [H1047R]; assay: Inhibition of PI3Kalpha H1047R mutant in human HCT116 cells assessed as inhibition of Akt phosphorylation at S473 residue relative to DMSO; assay type: cell-based; details: HCT-116
Summary of the method: (§3)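 AKT activation was read as pAKT on immunoblots of lysates from compound-treated HCT116-WT and HCT116-MUT cells, tested at a single concentration. Lysate protein was measured by the […]. Blots were blocked in 5% milk/TBST, probed with primary antibody (1:1000) and HRP secondary (1:1000), and developed by ECL. Band areas were quantified relative to DMSO.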

HCT-116 [5] = assay: Selectivity index, ratio of IC50 for human HCT116 cell to IC50 for PI3Kalpha H1047R mutant expressing human HCT116 cell; assay type: functional
HCT-116 [6] = assay: Growth inhibition of human HCT116 cells by MTT assay; assay type: functional, cell-based; summary of the method: as §1
[7] = system: Phosphatidylinositol 4,5-bisphosphate 3-kinase catalytic subunit alpha isoform (Homo sapiens), P42336 [H1047R]; assay: Inhibition of PI3Kalpha H1047R mutant in human HCT116 cells relative to LY294002; assay type: cell-based; details: HCT-116
Summary of the method: (§4)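 PI3K kinase activity was assayed in lysates of compound-treated HCT116-WT and HCT116-MUT cells, using a single compound concentration. Cells were washed with PBS, lysed, and the supernatants were collected by centrifugation for 15 min. Resulting band areas were quantified densitometrically relative to LY294002.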

[8] = biological target: Phosphatidylinositol 4,5-bisphosphate 3-kinase catalytic subunit alpha isoform (Homo sapiens) (UniProt P42336); assay: Inhibition of PI3Kalpha in human HCT116 cells assessed as inhibition of Akt phosphorylation at S473 residue relative to DMSO; assay type: cell-based; details: HCT-116; summary of the method: as §3
[9] = biological target: Phosphatidylinositol 4,5-bisphosphate 3-kinase catalytic subunit alpha isoform (Homo sapiens) (UniProt P42336); assay: Inhibition of PI3Kalpha in human HCT116 cells relative to LY294002; assay type: cell-based; details: HCT-116; summary of the method: as §4

Row | SMILES | IC50 (HCT-116 [1]) [µM] | fold change (FC) [2] | fold change (FC) [3] | fold change (FC) [4] | Ratio IC50 (HCT-116 [5]) | IC50 (HCT-116 [6]) [µM] | fold change (FC) [7] | fold change (FC) [8] | fold change (FC) [9]
1 | O=C(Nc1ccc(F)cc1)c1c(O)c2cc(F)ccc2[nH]c1=O | 6.9 | 1.37 | 1.01 | 0.86 | 2.2 | 15 | 0.59 | 0.95 | 0.65
2 | O=C(Nc1cccc(F)c1)c1c(O)c2ccc(F)cc2[nH]c1=O | 0.28 | 1.35 | 0.4 | 0.51 | 23 | 6.5 | 0.9 | 1.01 | 0.75
3 | O=C(Nc1ccccc1)c1c(O)nc2ccccc2c1O | 2.5 | 4.99 | 0.01 | 0.4 | 3.8 | 9.4 | 0.71 | 0.11 | 0.89
4 | O=C(Nc1ccccc1F)c1c(O)c2cccc(F)c2[nH]c1=O | 3.6 | 5.05 | 0.88 | 1.23 | 6 | 22 | 0.75 | 1.6 | 0.69
5 | Cn1c(=O)c(C(=O)Nc2ccccc2)c(O)c2ccccc21 | 100 | – | – | – | – | 110 | – | – | –
6 | O=C(NCc1ccccc1)c1cnc2ccccc2c1 | 120 | 0.06 | 0.81 | 0.3 | – | 65 | 0.87 | 1.59 | 0.7
7 | Cc1ccc(NC(=O)c2c(O)c3cc(C)ccc3[nH]c2=O)cc1 | 5.6 | 1.14 | 1 | 0.41 | 4.8 | 27 | 0.79 | 1.66 | 0.75
8 | COc1ccc(NC(=O)c2c(O)c3cc(OC)ccc3[nH]c2=O)cc1 | 6.3 | 3.9 | 0.01 | 0.44 | 10 | 64 | 0.64 | 1.66 | 0.82
9 | O=C(NCc1ccccc1)c1cc2ccccc2[nH]c1=O | 330 | 0.05 | 0.92 | 0.13 | – | 420 | 0.8 | 0.09 | 0.14
10 | O=C(NCc1ccccc1)c1cnc2ccccc2c1O | 19 | 0.2 | 0.71 | 0.2 | – | 24 | 0.88 | 1 | 0.56
11 | O=c1cc(N2CCOCC2)oc2c(-c3ccccc3)cccc12 | – | – | – | 0.41 | – | – | – | 0.01 | –
